Assay type in all cases: functional
Assay [1] deals with Puccinia graminis f. tritici. Briefly: Antifungal activity against Puccinia graminis f. tritici assessed as inhibition of wheat stem rust disease on wheat cultivar Yuma at 6.25 ppm measured 24 hr post fungal inoculation relative to untreated control. The gist of the method:
(§1)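 Whole-plant protectant test: pure compounds in acetone, serially diluted in acetone to 6.25, 25 or 100 ppm and applied to plants.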

Assay [2] concerns Zymoseptoria tritici. The experiment in a line: Antifungal activity against Zymoseptoria tritici assessed as inhibition of wheat leaf spot disease on wheat cultivar Yuma at 6.25 ppm measured 24 hr post fungal inoculation relative to untreated control. The method in brief: as §1
For assay [3], the system named is Plasmopara viticola. Briefly: Antifungal activity against Plasmopara viticola assessed as inhibition of grape downy mildew disease on vines cultivar Carignane plants at 100 ppm measured 24 hr post fungal inoculation relative to untreated control. The gist of the method: as §1
Assay [4] concerns Parastagonospora nodorum. Briefly: Antifungal activity against Phaeosphaeria nodorum assessed as inhibition of glume blotch disease on wheat cultivar Yuma plants at 100 ppm measured 24 hr post fungal inoculation relative to untreated control. The method in brief: as §1
The subject of assay [5] is Parastagonospora nodorum. Briefly: Antifungal activity against Phaeosphaeria nodorum assessed as inhibition of glume blotch disease on wheat cultivar Yuma plants at 25 ppm measured 24 hr post fungal inoculation relative to untreated control. The method in brief:
as §1

Assay [6] concerns Plasmopara viticola. The experiment in a line: Antifungal activity against Plasmopara viticola assessed as inhibition of grape downy mildew disease on vines cultivar Carignane plants at 6.25 ppm measured 24 hr post fungal inoculation relative to untreated control. The gist of the method: as §1
Assay [7] deals with Puccinia graminis f. tritici. The experiment in a line: Antifungal activity against Puccinia graminis f. tritici assessed as inhibition of wheat stem rust disease on wheat cultivar Yuma at 25 ppm measured 24 hr post fungal inoculation relative to untreated control. The gist of the method:
as §1

Assay [8] has as its system Phytophthora infestans. The experiment in a line: Antifungal activity against Phytophthora infestans assessed as inhibition of late tomato blight disease on tomato cultivar Rutgers plants at 100 ppm measured 24 hr post fungal inoculation relative to untreated control. The method in brief: as §1
Assay [9] has as its system Phytophthora infestans. Briefly: Antifungal activity against Phytophthora infestans assessed as inhibition of late tomato blight disease on tomato cultivar Rutgers plants at 6.25 ppm measured 24 hr post fungal inoculation relative to untreated control. The gist of the method:
as §1

The subject of assay [10] is Phytophthora infestans. Briefly: Antifungal activity against Phytophthora infestans assessed as inhibition of late tomato blight disease on tomato cultivar Rutgers plants at 25 ppm measured 24 hr post fungal inoculation relative to untreated control. The method in brief:
as §1

The subject of assay [11] is Parastagonospora nodorum. Briefly: Antifungal activity against Phaeosphaeria nodorum assessed as inhibition of glume blotch disease on wheat cultivar Yuma plants at 6.25 ppm measured 24 hr post fungal inoculation relative to untreated control. The method in brief: as §1
In assay [12] the test system is Zymoseptoria tritici. Briefly: Antifungal activity against Zymoseptoria tritici assessed as inhibition of wheat leaf spot disease on wheat cultivar Yuma at 100 ppm measured 24 hr post fungal inoculation relative to untreated control. The method in brief: as §1
Assay [13] concerns Puccinia graminis f. tritici. The experiment in a line: Antifungal activity against Puccinia graminis f. tritici assessed as inhibition of wheat stem rust disease on wheat cultivar Yuma at 100 ppm measured 24 hr post fungal inoculation relative to untreated control. The gist of the method:
as §1

In assay [14] the test system is Zymoseptoria tritici. The experiment in a line: Antifungal activity against Zymoseptoria tritici assessed as inhibition of wheat leaf spot disease on wheat cultivar Yuma at 25 ppm measured 24 hr post fungal inoculation relative to untreated control. The method in brief:
as §1

Assay [15] deals with Plasmopara viticola. The experiment in a line: Antifungal activity against Plasmopara viticola assessed as inhibition of grape downy mildew disease on vines cultivar Carignane plants at 25 ppm measured 24 hr post fungal inoculation relative to untreated control. The method in brief: as §1
For assay [16], the system named is Puccinia graminis f. tritici. The experiment in a line: Antifungal activity against Puccinia graminis f. tritici assessed as inhibition of wheat stem rust disease on wheat cultivar Yuma at 25 ppm measured 96 hr post fungal inoculation relative to untreated control. The gist of the method:
as §1

In assay [17] the test system is Phytophthora infestans. The experiment in a line: Antifungal activity against Phytophthora infestans assessed as inhibition of late tomato blight disease on tomato cultivar Rutgers plants at 6.25 ppm measured 96 hr post fungal inoculation relative to untreated control. The method in brief: as §1
Assay [18] deals with Plasmopara viticola. The experiment in a line: Antifungal activity against Plasmopara viticola assessed as inhibition of grape downy mildew disease on vines cultivar Carignane plants at 100 ppm measured 96 hr post fungal inoculation relative to untreated control. The gist of the method:
as §1

Assay [19] has as its system Phytophthora infestans. The experiment in a line: Antifungal activity against Phytophthora infestans assessed as inhibition of late tomato blight disease on tomato cultivar Rutgers plants at 25 ppm measured 96 hr post fungal inoculation relative to untreated control. The method in brief:
as §1

Assay [20] deals with Puccinia graminis f. tritici. Briefly: Antifungal activity against Puccinia graminis f. tritici assessed as inhibition of wheat stem rust disease on wheat cultivar Yuma at 100 ppm measured 96 hr post fungal inoculation relative to untreated control. The gist of the method: as §1
The test system of assay [21] is Phytophthora infestans. Briefly: Antifungal activity against Phytophthora infestans assessed as inhibition of late tomato blight disease on tomato cultivar Rutgers plants at 100 ppm measured 96 hr post fungal inoculation relative to untreated control. The gist of the method:
as §1

Assay [22] relates to Plasmopara viticola. Briefly: Antifungal activity against Plasmopara viticola assessed as inhibition of grape downy mildew disease on vines cultivar Carignane plants at 6.25 ppm measured 96 hr post fungal inoculation relative to untreated control. The method in brief:
as §1

In assay [23] the test system is Plasmopara viticola. The experiment in a line: Antifungal activity against Plasmopara viticola assessed as inhibition of grape downy mildew disease on vines cultivar Carignane plants at 25 ppm measured 96 hr post fungal inoculation relative to untreated control. The gist of the method:
as §1

The subject of assay [24] is Puccinia graminis f. tritici. Briefly: Antifungal activity against Puccinia graminis f. tritici assessed as inhibition of wheat stem rust disease on wheat cultivar Yuma at 6.25 ppm measured 96 hr post fungal inoculation relative to untreated control. The method in brief:
as §1

Each structure is given as a SMILES string.

The term inhibition denotes the relative decrease from the control value, in per cent.

In the case of `C=C1[C@@H]2[C@@H](O)C=C(C=O)[C@H](C=O)[C@@]2(C)[C@H](OC(=O)/C=C/c2ccccc2)C[C@@H]1C`, the inhibition at 6.25 ppm in [1] amounted to 4%; in the assay on Zymoseptoria tritici [2], 0%; in the assay with Plasmopara viticola [6], 2%; with Phytophthora infestans [9] it was 74%; with Parastagonospora nodorum [11] it was 33%. Further, the inhibition at 100 ppm stood at 89% in the assay on Plasmopara viticola [3]; 96% in the assay on Parastagonospora nodorum [4]; 100% in the assay with Phytophthora infestans [8]; 0% in the assay with Zymoseptoria tritici [12]; 85% in assay [13]. The inhibition at 25 ppm in the assay with Parastagonospora nodorum [5] came to 73%; in assay [7], 15%; with Phytophthora infestans [10] it was 91%; with Zymoseptoria tritici [14] it was 0%; with Plasmopara viticola [15] it was 19%.

As to `C=C1[C@@H](C)C[C@@H](O)[C@]2(C)[C@@H](C=O)C(C=O)=CC[C@@H]12`, the inhibition at 6.25 ppm in assay [1] was found to be 0%; with Zymoseptoria tritici [2], 0%; with Plasmopara viticola [6], 7%; with Phytophthora infestans [9], 19%; with Parastagonospora nodorum [11], 0%. The inhibition at 100 ppm in the assay on Plasmopara viticola [3] stood at 24%; with Parastagonospora nodorum [4], 60%; in the assay on Phytophthora infestans [8], 28%; in the assay with Zymoseptoria tritici [12] it was 0%; in [13], 0%. The inhibition at 25 ppm in the assay with Parastagonospora nodorum [5] turned out to be 0%; in [7], 0%; in the assay with Phytophthora infestans [10] it was 36%; in the assay with Zymoseptoria tritici [14], 0%; with Plasmopara viticola [15], 4%.

For `C=C1[C@@H](C)C[C@@H](OC)[C@]2(C)[C@@H](C=O)C(C=O)=CC[C@@H]12`, the inhibition at 6.25 ppm in assay [1] was 0%; with Zymoseptoria tritici [2], 0%; with Plasmopara viticola [6] it was 9%; in the assay on Phytophthora infestans [9], 3%; in the assay on Parastagonospora nodorum [11], 20%. Also, the inhibition at 100 ppm in the assay with Plasmopara viticola [3] came to 70%; in the assay with Parastagonospora nodorum [4], 20%; with Phytophthora infestans [8] it was 98%; with Zymoseptoria tritici [12], 0%; in [13], 21%. Besides, the inhibition at 25 ppm with Parastagonospora nodorum [5] amounted to 20%; in assay [7], 0%; with Phytophthora infestans [10] it was 67%; in the assay on Zymoseptoria tritici [14] it was 0%; with Plasmopara viticola [15], 33%.

Consider `C=C1[C@@H](C)C[C@@H](OC(=O)/C=C/c2ccccc2)[C@]2(C)[C@@H]3C(=CC[C@@H]12)[C@@H](OC)O[C@H]3OC`, for which the inhibition at 6.25 ppm in [1] was 4%; with Zymoseptoria tritici [2] it was 0%; with Plasmopara viticola [6], 7%; with Phytophthora infestans [17], 0%; with Phytophthora infestans [9], 47%; in the assay with Plasmopara viticola [22], 0%. In addition, the inhibition at 6.25 ppm (in the assay with Parastagonospora nodorum [11]; in assay [24]) was 0% throughout. The inhibition at 100 ppm in the assay with Plasmopara viticola [3] stood at 74%; in the assay on Parastagonospora nodorum [4] it was 20%; in the assay with Phytophthora infestans [8], 99%; in the assay with Plasmopara viticola [18], 57%; in assay [20], 19%; with Phytophthora infestans [21], 14%. For the same molecule, the results for the inhibition at 100 ppm (in the assay with Zymoseptoria tritici [12]; in assay [13]) were 0% and 71%, respectively. The inhibition at 25 ppm in the assay on Parastagonospora nodorum [5] worked out at 0%; in assay [16], 0%; in assay [7] it was 4%; with Phytophthora infestans [10] it was 78%; in the assay on Phytophthora infestans [19] it was 6%; in the assay on Plasmopara viticola [23], 23%. In addition, the values for the inhibition at 25 ppm in the assay on Zymoseptoria tritici [14] and in the assay with Plasmopara viticola [15] were 0% and 61%, respectively.

In the case of `C=C1[C@@H]2[C@@H](O)C=C3[C@@H](OC)O[C@@H](OC)[C@@H]3[C@@]2(C)[C@H](OC(=O)/C=C/c2ccccc2)C[C@@H]1C`, the inhibition at 6.25 ppm in assay [1] was 0%; with Zymoseptoria tritici [2] it was 43%; with Plasmopara viticola [6], 0%; in the assay on Phytophthora infestans [9] it was 0%; with Parastagonospora nodorum [11], 0%. Moreover, the inhibition at 100 ppm worked out at 0% in the assay with Plasmopara viticola [3]; 0% with Parastagonospora nodorum [4]; 0% in the assay on Phytophthora infestans [8]; 78% in the assay on Zymoseptoria tritici [12]; 7% in assay [13]. Further, the inhibition at 25 ppm in the assay with Parastagonospora nodorum [5] came to 0%; in assay [7] it was 4%; in the assay on Phytophthora infestans [10], 0%; in the assay on Zymoseptoria tritici [14] it was 33%; in the assay on Plasmopara viticola [15], 0%.

Turning to `C=C1[C@@H]2[C@@H](O)C=C3[C@@H](OC)O[C@@H](OC)[C@@H]3[C@@]2(C)[C@H](OC(=O)CCc2ccccc2)C[C@@H]1C`, the inhibition at 6.25 ppm was determined as 42% in assay [1]; 0% with Zymoseptoria tritici [2]; 0% with Plasmopara viticola [6]; 0% with Phytophthora infestans [9]; 0% in the assay on Parastagonospora nodorum [11]. The inhibition at 100 ppm in the assay on Plasmopara viticola [3] came out at 0%; with Parastagonospora nodorum [4] it was 0%; in the assay on Phytophthora infestans [8], 0%; in the assay with Zymoseptoria tritici [12] it was 90%; in [13], 9%. Also, the inhibition at 25 ppm with Parastagonospora nodorum [5] is 0%; in assay [7], 9%; with Phytophthora infestans [10], 0%; with Zymoseptoria tritici [14], 17%; with Plasmopara viticola [15] it was 0%.

With `C=C1[C@@H]2[C@@H](O)C=C3[C@@H](OC)O[C@@H](OC)[C@@H]3[C@@]2(C)[C@H](O)C[C@@H]1C`, the inhibition at 100 ppm stood at 0% in the assay with Plasmopara viticola [3]; 0% in the assay with Parastagonospora nodorum [4]; 0% in the assay with Phytophthora infestans [8]; 11% in the assay with Zymoseptoria tritici [12]; 0% in assay [13].

With `C=C1[C@@H]2C(=O)C=C3[C@@H](OC)O[C@@H](OC)[C@@H]3[C@@]2(C)[C@H](OC(=O)/C=C/c2ccccc2)C[C@@H]1C`, the inhibition at 100 ppm (in the assay with Plasmopara viticola [3]; in the assay with Parastagonospora nodorum [4]; in the assay on Phytophthora infestans [8]; with Zymoseptoria tritici [12]; in assay [13]) was 0% each time.

Turning to `C=C1[C@@H]2[C@@H](OC)C=C3[C@@H](OC)O[C@@H](OC)[C@@H]3[C@@]2(C)[C@H](O)C[C@@H]1C`, the inhibition at 100 ppm (in the assay on Plasmopara viticola [3]; in the assay on Parastagonospora nodorum [4]; in the assay on Phytophthora infestans [8]; with Zymoseptoria tritici [12]; in assay [13]) was 0% in each case.

Turning to `C=C1[C@@H](C)C[C@@H](OC(=O)/C=C/c2ccccc2)[C@@]2(C)[C@H]1CC=C(CO)[C@@H]2CO`, the inhibition at 6.25 ppm in assay [1] is 0%; in the assay on Zymoseptoria tritici [2] it was 0%; with Plasmopara viticola [6] it was 4%; with Phytophthora infestans [9], -6%; in the assay on Parastagonospora nodorum [11] it was 0%. The inhibition at 100 ppm in the assay with Plasmopara viticola [3] stood at 70%; in the assay on Parastagonospora nodorum [4], 0%; in the assay on Phytophthora infestans [8], 58%; in the assay on Zymoseptoria tritici [12] it was 0%; in assay [13], 0%. The inhibition at 25 ppm worked out at 0% in the assay with Parastagonospora nodorum [5]; 0% in assay [7]; 8% with Phytophthora infestans [10]; 0% with Zymoseptoria tritici [14]; 22% in the assay with Plasmopara viticola [15].

The values above are taken from ChEMBL document CHEMBL3046621, “Fungicidal sesquiterpene dialdehyde cinnamates from Pseudowintera axillaris” (2006).
